Assay results published in ChEMBL document CHEMBL5303300, “EUbOPEN Chemogenomics Library - Multiplex” (2023).
Several values for one entry are separate records, joined by “and”; a condition that tells them apart may be missing. Equal values may be shown once.

Experiments:
Assay type in all cases: toxicity, cell-based
U2OS = experiment: Multiplex assay against U2OS; details: human, number of replicates 2
Outline: (§1)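 Compound was added to live cells that had been stained at seeding with Hoechst33342, BioTracker Green Microtubule Cytoskeleton Dye, MitoTracker Red and Annexin V Alexa Fluor 680, and imaging followed on a CQ1 microscope at 37°C and 5% CO2. CellPathfinder machine-learning gating divided cells into Hoechst high-intensity objects or normal cells, normal cells into healthy, pyknosed or fragmented nuclei, and pyknosed cells into mitotic or apoptotic. Tubulin, mitochondrial-mass and membrane-permeability phenotypes are per cents of healthy-nucleus cells.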

HEK-293T = experiment: Multiplex assay against HEK293T; details: human, number of replicates 2; outline: as §1
Fibroblast = experiment: Multiplex assay against human fibroblast; details: number of replicates 2; outline: as §1
[1] = 12 h, 1 µM, compound concentration 1 uM
[2] = 12 h, 10 µM, compound concentration 10 uM
[3] = 24 h, 1 µM, compound concentration 1 uM
[4] = 24 h, 10 µM, compound concentration 10 uM
[5] = 48 h, 1 µM, compound concentration 1 uM
[6] = 48 h, 10 µM, compound concentration 10 uM

## CC(C)(C)c1cnc(CSc2cnc(NC(=O)C3CCN(CC(=O)NCCOCCOCCOCCNc4cccc5c4C(=O)N(C4CCC(=O)NC4=O)C5=O)CC3)s2)o1 (configuration not stated)
U2OS; [1]
  Population Apoptotic (%): 40% and 96%
  Population Fragmented Nuclei (%): 10% and 3%
  Population Healthy Nuclei (%): 82% and 88%
  Population Hoechst High Intensity Objects (%): 0%
  Population Membrane Permeable-Phenotype (%): 1%
  Population Mitochondria Different-Phenotype (%): 0% and 3%
  Population Normal (%): 100%
  Population Pyknosed Nuclei (%): 6% and 7%
  Population Tubulin-Different-Phenotype (%): 58% and 74%
U2OS; [2]
  Population Apoptotic (%): 50% and 80%
  Population Healthy Nuclei (%): 47% and 59%
  Population Hoechst High Intensity Objects (%): 1% and 0%
  Population Membrane Permeable-Phenotype (%): 14% and 17%
  Population Mitochondria Different-Phenotype (%): 17% and 31%
  Population Mitotic Cells (%): 50% and 19%
  Population Normal (%): 98% and 100%
  Population Pyknosed Nuclei (%): 23% and 32%
  Population Tubulin-Different-Phenotype (%): 82% and 77%
  Total Cell Count: 60 and 161
U2OS; [3]
  Population Apoptotic (%): 66% and 72%
  Population Fragmented Nuclei (%): 6% and 3%
  Population Healthy Nuclei (%): 87%
  Population Hoechst High Intensity Objects (%): 0%
  Population Membrane Permeable-Phenotype (%): 1%
  Population Mitochondria Different-Phenotype (%): 1%
  Population Mitotic Cells (%): 33% and 27%
  Population Normal (%): 100% and 99%
  Population Pyknosed Nuclei (%): 6% and 9%
  Population Tubulin-Different-Phenotype (%): 56% and 71%
U2OS; [4]
  Population Apoptotic (%): 65% and 93%
  Population Fragmented Nuclei (%): 17% and 11%
  Population Healthy Nuclei (%): 31% and 25%
  Population Hoechst High Intensity Objects (%): 1% and 0%
  Population Membrane Permeable-Phenotype (%): 12% and 14%
  Population Normal (%): 98% and 99%
  Population Pyknosed Nuclei (%): 50% and 63%
  Population Tubulin-Different-Phenotype (%): 81% and 57%
  Total Cell Count: 52 and 141
U2OS; [5]
  Population Fragmented Nuclei (%): 4%
  Population Healthy Nuclei (%): 85% and 86%
  Population Hoechst High Intensity Objects (%): 0%
  Population Membrane Permeable-Phenotype (%): 2% and 1%
  Population Mitochondria Different-Phenotype (%): 0% and 1%
  Population Normal (%): 99% and 100%
  Population Pyknosed Nuclei (%): 9%
  Population Tubulin-Different-Phenotype (%): 57% and 77%
U2OS; [6]
  Population Apoptotic (%): 96% and 86%
  Population Fragmented Nuclei (%): 9% and 19%
  Population Healthy Nuclei (%): 11% and 19%
  Population Hoechst High Intensity Objects (%): 2%
  Population Membrane Permeable-Phenotype (%): 56% and 22%
  Population Mitochondria Different-Phenotype (%): 62% and 22%
  Population Mitotic Cells (%): 3% and 13%
  Population Normal (%): 97%
  Population Pyknosed Nuclei (%): 78% and 61%
  Population Tubulin-Different-Phenotype (%): 75% and 100%
  Total Cell Count: 141 and 48
HEK-293T; [1]
  Population Apoptotic (%): 65% and 77%
  Population Fragmented Nuclei (%): 5% and 4%
  Population Healthy Nuclei (%): 75%
  Population Hoechst High Intensity Objects (%): 15%
  Population Membrane Permeable-Phenotype (%): 4% and 1%
  Population Mitochondria Different-Phenotype (%): 42% and 53%
  Population Mitotic Cells (%): 34% and 22%
  Population Normal (%): 84%
  Population Pyknosed Nuclei (%): 18% and 20%
  Population Tubulin-Different-Phenotype (%): 74% and 82%
  Total Cell Count: 329 and 381
HEK-293T; [2]
  Population Apoptotic (%): 78% and 82%
  Population Fragmented Nuclei (%): 6% and 3%
  Population Healthy Nuclei (%): 75% and 73%
  Population Hoechst High Intensity Objects (%): 27% and 26%
  Population Membrane Permeable-Phenotype (%): 7%
  Population Mitochondria Different-Phenotype (%): 65% and 75%
  Population Mitotic Cells (%): 21% and 17%
  Population Normal (%): 72% and 73%
  Population Pyknosed Nuclei (%): 18% and 22%
  Population Tubulin-Different-Phenotype (%): 70% and 63%
  Total Cell Count: 285 and 270
HEK-293T; [3]
  Population Apoptotic (%): 76% and 75%
  Population Fragmented Nuclei (%): 5%
  Population Healthy Nuclei (%): 80% and 74%
  Population Hoechst High Intensity Objects (%): 17% and 20%
  Population Membrane Permeable-Phenotype (%): 2% and 1%
  Population Mitochondria Different-Phenotype (%): 49% and 52%
  Population Mitotic Cells (%): 23% and 25%
  Population Normal (%): 82% and 80%
  Population Pyknosed Nuclei (%): 14% and 20%
  Population Tubulin-Different-Phenotype (%): 69% and 74%
  Total Cell Count: 332 and 395
HEK-293T; [4]
  Population Apoptotic (%): 77% and 75%
  Population Fragmented Nuclei (%): 9% and 3%
  Population Healthy Nuclei (%): 65% and 68%
  Population Hoechst High Intensity Objects (%): 30% and 33%
  Population Membrane Permeable-Phenotype (%): 7% and 5%
  Population Mitochondria Different-Phenotype (%): 77% and 80%
  Population Mitotic Cells (%): 22% and 25%
  Population Normal (%): 69% and 66%
  Population Pyknosed Nuclei (%): 25% and 28%
  Population Tubulin-Different-Phenotype (%): 85%
  Total Cell Count: 268 and 254
HEK-293T; [5]
  Population Apoptotic (%): 76% and 85%
  Population Fragmented Nuclei (%): 6%
  Population Healthy Nuclei (%): 82% and 78%
  Population Hoechst High Intensity Objects (%): 11% and 17%
  Population Membrane Permeable-Phenotype (%): 3% and 0%
  Population Mitochondria Different-Phenotype (%): 52% and 59%
  Population Mitotic Cells (%): 23% and 14%
  Population Normal (%): 88% and 82%
  Population Pyknosed Nuclei (%): 11% and 15%
  Population Tubulin-Different-Phenotype (%): 64% and 63%
  Total Cell Count: 294 and 328
HEK-293T; [6]
  Population Apoptotic (%): 84% and 89%
  Population Fragmented Nuclei (%): 8% and 5%
  Population Healthy Nuclei (%): 71% and 70%
  Population Hoechst High Intensity Objects (%): 28% and 20%
  Population Membrane Permeable-Phenotype (%): 3% and 2%
  Population Mitochondria Different-Phenotype (%): 77% and 84%
  Population Mitotic Cells (%): 15% and 10%
  Population Normal (%): 71% and 79%
  Population Pyknosed Nuclei (%): 20% and 24%
  Population Tubulin-Different-Phenotype (%): 83% and 87%
  Total Cell Count: 309 and 250
Fibroblast; [1]
  Population Apoptotic (%): 44% and 47%
  Population Fragmented Nuclei (%): 8% and 7%
  Population Healthy Nuclei (%): 70% and 73%
  Population Hoechst High Intensity Objects (%): 0%
  Population Membrane Permeable-Phenotype (%): 2% and 3%
  Population Mitochondria Different-Phenotype (%): 1% and 0%
  Population Mitotic Cells (%): 55% and 52%
  Population Normal (%): 100%
  Population Pyknosed Nuclei (%): 21% and 19%
  Total Cell Count: 180 and 189
Fibroblast; [2]
  Population Apoptotic (%): 61% and 53%
  Population Fragmented Nuclei (%): 15% and 23%
  Population Healthy Nuclei (%): 47% and 50%
  Population Hoechst High Intensity Objects (%): 0%
  Population Membrane Permeable-Phenotype (%): 15% and 27%
  Population Mitochondria Different-Phenotype (%): 9% and 16%
  Population Mitotic Cells (%): 38% and 46%
  Population Normal (%): 100% and 99%
  Population Pyknosed Nuclei (%): 36% and 25%
  Population Tubulin-Different-Phenotype (%): 58% and 63%
  Total Cell Count: 107 and 167
Fibroblast; [3]
  Population Apoptotic (%): 51% and 77%
  Population Fragmented Nuclei (%): 7% and 16%
  Population Healthy Nuclei (%): 71% and 63%
  Population Hoechst High Intensity Objects (%): 0% and 1%
  Population Membrane Permeable-Phenotype (%): 5% and 7%
  Population Mitochondria Different-Phenotype (%): 7% and 1%
  Population Mitotic Cells (%): 48% and 22%
  Population Normal (%): 100% and 98%
  Population Pyknosed Nuclei (%): 21% and 19%
  Population Tubulin-Different-Phenotype (%): 25% and 17%
  Total Cell Count: 180 and 184
Fibroblast; [4]
  Population Apoptotic (%): 71% and 72%
  Population Fragmented Nuclei (%): 17% and 21%
  Population Healthy Nuclei (%): 50% and 53%
  Population Hoechst High Intensity Objects (%): 0%
  Population Membrane Permeable-Phenotype (%): 14% and 13%
  Population Mitochondria Different-Phenotype (%): 28% and 21%
  Population Mitotic Cells (%): 28% and 27%
  Population Normal (%): 100% and 99%
  Population Pyknosed Nuclei (%): 31% and 24%
  Population Tubulin-Different-Phenotype (%): 56% and 58%
  Total Cell Count: 112 and 153
Fibroblast; [5]
  Population Apoptotic (%): 62% and 71%
  Population Fragmented Nuclei (%): 8% and 9%
  Population Healthy Nuclei (%): 58% and 63%
  Population Hoechst High Intensity Objects (%): 0%
  Population Membrane Permeable-Phenotype (%): 16% and 8%
  Population Mitochondria Different-Phenotype (%): 7% and 0%
  Population Mitotic Cells (%): 37% and 28%
  Population Normal (%): 100%
  Population Pyknosed Nuclei (%): 32% and 27%
  Population Tubulin-Different-Phenotype (%): 34% and 15%
  Total Cell Count: 178 and 166
Fibroblast; [6]
  Population Apoptotic (%): 83% and 78%
  Population Fragmented Nuclei (%): 18% and 26%
  Population Healthy Nuclei (%): 45% and 50%
  Population Hoechst High Intensity Objects (%): 0%
  Population Membrane Permeable-Phenotype (%): 9% and 13%
  Population Mitotic Cells (%): 16% and 21%
  Population Normal (%): 100% and 99%
  Population Pyknosed Nuclei (%): 36% and 23%
  Population Tubulin-Different-Phenotype (%): 44% and 63%
  Total Cell Count: 115 and 158
